Data set [1] has as its system Neutrophil. The data set is described as follows: Cytotoxicity against LPS-stimulated human neutrophils assessed as reduction in cell viability up to 50 uM incubated for 1 hr followed by LPS stimulation by propidium iodide staining based method. The method in brief: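 Viability measured by propidium iodide staining in neutrophils (1 × 10^6/mL) cultured in RPMI 1640. Compounds at final 10, 20, 50 μM were added 1 h before LPS (100 ng/mL). Read-out by cytometry, with 0.1% Triton X-100 as positive control.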

For data set [2], the system named is Neutrophil. Nature of the data set: Antiinflammatory activity against f-MLP-stimulated human neutrophils assessed as reduction in ROS production incubated for 40 mins measured at intervals of 2 mins by luminol-dependent chemiluminescence assay. Format: functional, cell-based. The method in brief:
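Freshly isolated human neutrophils suspended in HBSS at 2.0 × 10^5/mL and incubated with compounds at final 5, 10, 20 μM, diluted from DMSO stocks. ROS release triggered by f-MLP and read by luminol-dependent chemiluminescence. Quercetin served as positive control. Data as mean ± SEM, ANOVA with Tukey post hoc test.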

Data set [3] deals with Neutrophil. Nature of the data set: Antiinflammatory activity against LPS-stimulated human neutrophils assessed as reduction in IL-8 production incubated for 1 hr followed by LPS stimulation measured after 18 to 24 hrs by ELISA. Format: functional, cell-based. The method in brief: (§1)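 Human neutrophils isolated from buffy coat, 1.0 × 10^6/mL in RPMI 1640 with 10% FBS, 10 mM HEPES, 2 mM L-glutamine. Compounds added from 10 mM DMSO stocks at final 10, 20, 50 μM, 1 h before LPS (100 ng/mL). Culture at 37 °C, 5% CO2. Supernatants taken after 18 h by centrifugation and cytokine measured by ELISA. Quercetin positive control; mean ± SEM, ANOVA with Tukey.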
In general terms: In an ELISA, binding on a coated surface is turned into a signal by an enzyme label.

In data set [4] the test system is Neutrophil. Nature of the data set: Antiinflammatory activity against LPS-stimulated human neutrophils assessed as reduction in TNFalpha production incubated for 1 hr followed by LPS stimulation measured after 18 to 24 hrs by ELISA. Format: functional, cell-based. The method in brief:
as §1

For orientation: IC50 means the concentration needed to halve the response being measured. For `COc1cc(-c2oc3cc(O)c(OC)c(O)c3c(=O)c2O[C@@H]2O[C@H](CO)[C@H](O)[C@H](O)[C@H]2O)ccc1O`, the Activity result with Neutrophil [1] is recorded as “Non-Toxic”. The results for the IC50 in the data set on Neutrophil [2], with Neutrophil [3] and in the data set on Neutrophil [4] were 38.5 µM, 51.9 µM and 16.3 µM, respectively.

Turning to `COc1cc(/C=C/C(=O)OC[C@H]2O[C@@H](Oc3cc4oc(-c5ccc(O)c(O)c5)c(O[C@@H]5O[C@H](CO)[C@H](O)[C@H](O)[C@H]5O)c(=O)c4c(O)c3OC)[C@H](O)[C@@H](O)[C@@H]2O)ccc1O`, in the data set on Neutrophil [1], the Activity result is “Non-Toxic”. Also, the results for the IC50 in the data set with Neutrophil [2], in the data set on Neutrophil [3] and with Neutrophil [4] were 36.6 µM, 46.7 µM and 23.2 µM, respectively.

As for `COc1c(O)cc2oc(-c3ccc(O)c(O)c3)c(O[C@@H]3O[C@H](CO)[C@H](O)[C@H](O)[C@H]3O[C@@H]3OC[C@](O)(CO[C@@H]4OC[C@H](O)[C@H](O)[C@H]4O)[C@H]3O)c(=O)c2c1O`, the Activity result with Neutrophil [1] is “Non-Toxic”. Moreover, the IC50 was found to be 5.4 µM in the data set on Neutrophil [2], 24.5 µM in the data set on Neutrophil [3] and 9.7 µM in the data set on Neutrophil [4].

On to `COc1c(O)cc2oc(-c3ccc(O)c(O)c3)c(O[C@@H]3O[C@H](CO)[C@H](O)[C@H](O)[C@H]3O[C@@H]3OC[C@](O)(CO)[C@H]3O)c(=O)c2c1O`, for which the Activity entry in the data set with Neutrophil [1] is given as “Non-Toxic”. Further, the IC50 worked out at 7.1 µM in the data set with Neutrophil [2], 7.2 µM in the data set with Neutrophil [3] and 12.8 µM in the data set with Neutrophil [4].

On to `COc1c(O)cc2oc(-c3ccc(O)c(O)c3)c(O[C@@H]3O[C@H](CO[C@@H]4O[C@H](CO)[C@@H](O)[C@H](O)[C@H]4O)[C@H](O)[C@H](O)[C@H]3O)c(=O)c2c1O`, for which, in the data set on Neutrophil [1], the Activity entry was “Non-Toxic”. The IC50 in the data set with Neutrophil [2] was determined as 5.7 µM; with Neutrophil [3], 28.9 µM; in the data set with Neutrophil [4], 9.3 µM.

In the case of `COc1c(O)cc2oc(-c3ccc(O)c(O)c3)c(O[C@@H]3O[C@H](CO[C@@H]4OC[C@H](O)[C@H](O)[C@H]4O)[C@H](O)[C@H](O)[C@H]3O)c(=O)c2c1O`, in the data set on Neutrophil [1], the Activity result is given as “Non-Toxic”. The IC50 in the data set on Neutrophil [2] is 5.7 µM; in the data set with Neutrophil [3], 25.5 µM.

Take `COc1cc(/C=C/C(=O)OC[C@H]2O[C@@H](Oc3cc4oc(-c5ccc(O)c(OC)c5)c(O[C@@H]5O[C@H](CO)[C@H](O)[C@H](O)[C@H]5O)c(=O)c4c(O)c3OC)[C@H](O)[C@@H](O)[C@@H]2O)ccc1O`: the Activity result in the data set on Neutrophil [1] is “Non-Toxic”. The IC50 was found to be 6 µM in the data set on Neutrophil [2] and 20.7 µM with Neutrophil [4].

Regarding `COc1c(O[C@@H]2O[C@H](CO)[C@@H](O)[C@H](O)[C@H]2O)cc2oc(-c3ccc(O)c(O)c3)c(O[C@@H]3O[C@H](CO)[C@H](O)[C@H](O)[C@H]3O)c(=O)c2c1O`, the Activity entry with Neutrophil [1] was “Non-Toxic”. For the same compound, the IC50 is 26.9 µM with Neutrophil [2] and 66 µM in the data set on Neutrophil [3].

With `COc1cc(-c2oc3cc(O[C@@H]4O[C@H](CO)[C@@H](O)[C@H](O)[C@H]4O)c(OC)c(O)c3c(=O)c2O[C@@H]2O[C@H](CO)[C@H](O)[C@H](O)[C@H]2O)ccc1O`, in the data set on Neutrophil [1], the Activity result is recorded as “Non-Toxic”. Moreover, the IC50 in the data set on Neutrophil [2] came out at 31.5 µM; in the data set on Neutrophil [3], 25.7 µM; with Neutrophil [4], 16.3 µM.

Turning to `COc1c(O)cc2oc(-c3ccc(O)cc3)c(O[C@@H]3O[C@H](CO)[C@H](O)[C@H](O)[C@H]3O)c(=O)c2c1O`, the IC50 with Neutrophil [2] is 15.4 µM; in the data set on Neutrophil [3] it was 18.1 µM; in the data set with Neutrophil [4], 11.7 µM.

Take `COc1c(O)cc2oc(-c3ccc(O)c(O)c3)c(O[C@@H]3O[C@H](CO)[C@H](O)[C@H](O)[C@H]3O)c(=O)c2c1O`: the IC50 is 3.4 µM in the data set with Neutrophil [2], 8 µM in the data set on Neutrophil [3] and 7.7 µM in the data set on Neutrophil [4].

Consider `O=c1c(O)c(-c2ccc(O)c(O)c2)oc2cc(O)cc(O)c12` [QUERCETIN], for which the IC50 stood at 4.4 µM in the data set on Neutrophil [2], 33 µM with Neutrophil [3] and 20.4 µM in the data set on Neutrophil [4].

Source of the values: ChEMBL document CHEMBL4196151, “Anti-inflammatory Potential of Flavonoids from the Aerial Parts of Corispermum marschallii” (J Nat Prod, 2018).
